In general, Cmax refers to the highest concentration seen after dosing. As usually defined, the Tmax is the time at which the peak concentration occurs. Usually half-life stands for the time needed for the level to fall by half in the phase considered. For orientation: bioavailability means the share of a dose that reaches the circulation, judged against a reference dose that is usually intravenous. A word on the IC50: it is the concentration at which inhibition is half-maximal. By ED50 is commonly meant the dose at which the effect has come halfway, by size or by number of responders.

Calls of active or inactive are those of the source.

Series [1] has as its system Mus musculus. The series is described as follows: In-vivo inhibition of MGLL in ICR mouse brain assessed as target engagement at 5 mg/kg, po measured 4 hrs post dose by gel-based ABPP assay relative to control. Type of series: functional. Also on record: scale not given: the % may be the effect or the level left. An outline of the steps: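 Mice received a single 5 mg/kg oral gavage dose. Whole brains were collected 4 h post-dose and target engagement was read by gel-based ABPP with FP-Rh probe.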

Series [2] concerns the target T1, Monoglyceride lipase (Rattus norvegicus) (UniProt Q8R431).
T1 sequence (whole entry): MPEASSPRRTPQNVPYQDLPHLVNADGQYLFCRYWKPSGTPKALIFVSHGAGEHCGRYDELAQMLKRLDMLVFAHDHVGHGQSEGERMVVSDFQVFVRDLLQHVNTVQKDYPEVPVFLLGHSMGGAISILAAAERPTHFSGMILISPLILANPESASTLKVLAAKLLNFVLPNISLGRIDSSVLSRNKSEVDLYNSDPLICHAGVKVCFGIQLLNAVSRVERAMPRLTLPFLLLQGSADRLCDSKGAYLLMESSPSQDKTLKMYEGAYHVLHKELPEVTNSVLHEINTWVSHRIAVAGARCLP
Nature of the series: Inhibition of MGLL in rat brain membrane homogenates at 0.001 to 10 uM preincubated for 30 mins followed by FP-Rh addition after 30 mins by gel-based ABPP assay. Type of series: cell membranes. An outline of the steps: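 Brain protein homogenates (1 mg/mL) treated with compound 0.001–10 µM or DMSO, 30 min at 37°C, then 1 µM FP-Rh (MGLL) or HT-01 (ABHD6), 30 min at 25°C.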

The species entered for series [3] is Canis lupus familiaris. Nature of the series: Inhibition of MGLL in dog brain membrane homogenates at 0.001 to 10 uM preincubated for 30 mins followed by FP-Rh addition after 30 mins by gel-based ABPP assay. Type of series: cell membranes. An outline of the steps:
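Brain membrane homogenates (1 mg/mL protein) were preincubated with 0.001-10 µM inhibitor or DMSO for 30 min at 37°C, then labelled with 1 µM FP-Rh for 30 min at 25°C. Reactions were quenched in SDS-PAGE loading buffer, run on 10% gels and scanned in-gel. MGLL band intensities were normalised to DMSO (100%).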

Series [4] concerns the target T2, Monoacylglycerol lipase ABHD6 (Rattus norvegicus) (UniProt Q5XI64).
T2 sequence (whole entry): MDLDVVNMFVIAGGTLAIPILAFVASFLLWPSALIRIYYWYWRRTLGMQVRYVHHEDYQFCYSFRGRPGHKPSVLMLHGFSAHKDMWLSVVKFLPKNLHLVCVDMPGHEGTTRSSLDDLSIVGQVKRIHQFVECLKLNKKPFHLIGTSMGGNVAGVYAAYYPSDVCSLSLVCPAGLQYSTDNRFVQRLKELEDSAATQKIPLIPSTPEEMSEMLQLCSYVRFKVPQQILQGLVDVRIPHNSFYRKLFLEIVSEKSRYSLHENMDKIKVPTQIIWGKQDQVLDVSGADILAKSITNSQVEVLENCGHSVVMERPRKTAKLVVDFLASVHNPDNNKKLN
The series is described as follows: Inhibition of ABHD6 in rat brain membrane homogenates at 0.001 to 10 uM preincubated for 30 mins followed by FP-Rh addition after 30 mins by gel-based ABPP assay. Type of series: cell membranes.

The species named for series [5] is Canis lupus familiaris. The series is described as follows: Inhibition of ABHD6 in dog brain membrane homogenates at 0.001 to 10 uM preincubated for 30 mins followed by FP-Rh addition after 30 mins by gel-based ABPP assay. Type of series: cell membranes. In short, it runs like this: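 Dog brain membrane homogenates (1 mg/mL protein) were preincubated with 0.001-10 µM inhibitor or DMSO for 30 min at 37°C. They were then labelled with 1 µM probe (FP-Rh or HT-01) for 30 min at 25°C. Reactions were quenched in SDS-PAGE loading buffer and scanned in-gel. ABHD6 band intensities were normalised to DMSO.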

Series [6] can be described thus: Cmax in Sprague-Dawley rat at 5 mg/kg, po by LC-MS analysis. Type of series: ADME, organism-based. Also on record: dose 5 mg/kg, route oral. Conditions: in vivo. In short, it runs like this:
(§1)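 Rats (n = 3 per route) were dosed at 1 mg/kg iv (70% PEG400 in HPBCD/saline) or 5 mg/kg po (70% PEG400 in 0.5% CMC/saline), fasted overnight to 4 h post-dose. Jugular-catheter blood (~100 µL) was sampled to 24 h into 400 µL acetonitrile to stop esterases. Samples were quantified by HPLC-MS/MS, with noncompartmental analysis.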

The nature of series [7]: Clearance in Sprague-Dawley rat at 1 mg/kg, iv or 5 mg/kg, po by LC-MS analysis. Type of series: ADME, organism-based. Conditions: in vivo. An outline of the steps:
as §1

A short description of series [8]: Tmax in Beagle dog at 1 mg/kg, iv or 1 mg/kg, po by LC-MS analysis. Type of series: ADME, organism-based, Canis lupus familiaris. Conditions: in vivo. In short, it runs like this:
(§2)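 Male beagle dogs (n = 3 per route), 10–12 months old, were dosed at 1 mg/kg iv or po in PEG400/ethanol/PBS (7/2/1), fasted overnight to 2 h post-dose. Peripheral venous blood was sampled to 24 h into K2EDTA and plasma frozen at −80 °C. Plasma was quantified by HPLC-MS/MS, with noncompartmental analysis.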

Series [9] can be described thus: Clearance in Beagle dog at 1 mg/kg, iv or 1 mg/kg, po by LC-MS analysis. Type of series: ADME, organism-based, Canis lupus familiaris. As to conditions: in vivo. In short, it runs like this:
as §2

The nature of series [10]: Half life in Beagle dog at 1 mg/kg, iv by LC-MS analysis. Type of series: ADME, organism-based, Canis lupus familiaris. Conditions: in vivo. An outline of the steps:
as §2

Series [11] can be described thus: Oral bioavailability in Beagle dog at 1 mg/kg by LC-MS analysis. As to conditions: in vivo. Type of series: ADME, organism-based, Canis lupus familiaris. In short, it runs like this:
as §2

The nature of series [12]: Stability in Sprague-Dawley rat plasma. Type of series: ADME, cell-free.
Another series concerns the target Cytochrome P450 2C9 (Homo sapiens, UniProt P11712). Nature of the series: Inhibition of recombinant human CYP2C9. Type of series: ADME.
In a further series the target is Cytochrome P450 2C19 (Homo sapiens, UniProt P33261). Nature of the series: Inhibition of recombinant human CYP2C19. Type of series: ADME.
Another series concerns the target Cytochrome P450 3A5 (Homo sapiens, UniProt P20815). The series is described as follows: Inhibition of recombinant human CYP3A5. Type of series: ADME.
For a further series, the target named is Cytochrome P450 2D6 (Homo sapiens, UniProt P10635). Nature of the series: Inhibition of recombinant human CYP2D6. Type of series: ADME.
Series [13] is described as follows: Substrate activity at BCRP (unknown origin) at 10 uM. Type of series: ADME. As to conditions: human.
Series [14] has as its system Mus musculus. Nature of the series: In vivo inhibition of MGLL in po dosed ICR mouse brain measured 4 hrs post dose in presence of FP-Rh probe by gel-based ABPP assay. Type of series: functional. In short, it runs like this:
(§3)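 Male ICR mice, 6–12 weeks old, single oral gavage 0.5–32 mg/kg in PEG400:ethanol:PBS (7/2/1), 5 mL/kg, n = 3. Killed at 4 h; one brain hemisphere for gel-based ABPP with FP-Rh (MGLL band quantified), the other for 2-AG by LC-MS/MS.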

Series [15] deals with Mus musculus. The series is described as follows: In vivo inhibition of MGLL in po dosed ICR mouse brain assessed as increase in 2-AG measured at 4 hrs post dose by LC-MS/MS analysis. Type of series: functional, organism-based. In short, it runs like this: as §3
Series [16] has as its system Rattus norvegicus. The series is described as follows: Antinociceptive activity in Sprague-Dawley rat assessed as reduction in formalin-evoked paw licking duration at 3 mg/kg, po administered 4 hrs prior to formalin challenge and measured between 0 to 15 mins post formalin challenge. Type of series: functional, organism-based.
Series [17] has as its system Rattus norvegicus. Nature of the series: Antinociceptive activity in Sprague-Dawley rat assessed as reduction in formalin-evoked paw licking duration at 3 mg/kg, po administered 4 hrs prior to formalin challenge and measured between 10 to 30 mins post formalin challenge. Type of series: functional, organism-based.
Series [18] concerns the target ATP-dependent translocase ABCB1 (Homo sapiens, UniProt P08183). The series is described as follows: Inhibition of P-gp (unknown origin) at 10 uM. Type of series: ADME.

Cytochrome P450 2C19, sequence (P33261 whole entry): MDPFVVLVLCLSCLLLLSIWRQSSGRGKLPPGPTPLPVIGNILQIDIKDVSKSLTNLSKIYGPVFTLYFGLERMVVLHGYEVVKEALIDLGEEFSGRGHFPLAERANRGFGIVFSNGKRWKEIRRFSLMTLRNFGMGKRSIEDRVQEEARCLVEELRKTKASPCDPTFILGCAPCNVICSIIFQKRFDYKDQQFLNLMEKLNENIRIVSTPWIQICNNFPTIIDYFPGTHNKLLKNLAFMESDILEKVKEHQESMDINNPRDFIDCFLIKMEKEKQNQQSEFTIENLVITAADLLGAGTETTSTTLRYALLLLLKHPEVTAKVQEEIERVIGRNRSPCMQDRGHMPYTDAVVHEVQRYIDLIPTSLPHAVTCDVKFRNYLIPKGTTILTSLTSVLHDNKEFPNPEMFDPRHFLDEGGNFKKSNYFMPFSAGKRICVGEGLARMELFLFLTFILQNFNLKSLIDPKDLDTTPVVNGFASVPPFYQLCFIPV
Cytochrome P450 2D6, sequence (P10635 whole entry): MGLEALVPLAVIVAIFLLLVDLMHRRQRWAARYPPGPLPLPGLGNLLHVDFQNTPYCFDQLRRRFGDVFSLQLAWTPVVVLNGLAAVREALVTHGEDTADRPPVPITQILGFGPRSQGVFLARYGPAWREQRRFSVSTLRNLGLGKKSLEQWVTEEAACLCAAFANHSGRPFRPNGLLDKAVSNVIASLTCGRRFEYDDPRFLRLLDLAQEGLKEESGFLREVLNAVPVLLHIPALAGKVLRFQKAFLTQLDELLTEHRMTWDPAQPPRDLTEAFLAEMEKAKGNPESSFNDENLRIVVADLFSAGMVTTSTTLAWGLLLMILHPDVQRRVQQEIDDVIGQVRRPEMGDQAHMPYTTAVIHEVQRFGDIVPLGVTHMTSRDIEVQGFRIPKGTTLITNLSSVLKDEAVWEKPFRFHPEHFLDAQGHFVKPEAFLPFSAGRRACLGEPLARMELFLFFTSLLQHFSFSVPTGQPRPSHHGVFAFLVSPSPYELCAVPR
Cytochrome P450 3A5, sequence (P20815 whole entry): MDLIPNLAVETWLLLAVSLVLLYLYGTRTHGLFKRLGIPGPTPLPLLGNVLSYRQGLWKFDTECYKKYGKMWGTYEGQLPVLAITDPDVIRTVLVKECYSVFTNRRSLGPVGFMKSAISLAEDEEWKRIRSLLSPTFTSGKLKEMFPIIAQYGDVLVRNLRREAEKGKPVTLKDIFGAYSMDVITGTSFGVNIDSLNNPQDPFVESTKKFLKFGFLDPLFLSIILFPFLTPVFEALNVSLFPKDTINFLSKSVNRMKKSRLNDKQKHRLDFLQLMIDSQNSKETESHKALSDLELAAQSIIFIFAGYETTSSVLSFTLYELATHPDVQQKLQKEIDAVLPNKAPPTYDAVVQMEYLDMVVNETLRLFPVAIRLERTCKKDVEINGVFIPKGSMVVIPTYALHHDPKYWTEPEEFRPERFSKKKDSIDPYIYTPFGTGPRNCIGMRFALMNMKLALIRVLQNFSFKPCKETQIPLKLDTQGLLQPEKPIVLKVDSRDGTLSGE
Cytochrome P450 2C9, sequence (P11712 whole entry): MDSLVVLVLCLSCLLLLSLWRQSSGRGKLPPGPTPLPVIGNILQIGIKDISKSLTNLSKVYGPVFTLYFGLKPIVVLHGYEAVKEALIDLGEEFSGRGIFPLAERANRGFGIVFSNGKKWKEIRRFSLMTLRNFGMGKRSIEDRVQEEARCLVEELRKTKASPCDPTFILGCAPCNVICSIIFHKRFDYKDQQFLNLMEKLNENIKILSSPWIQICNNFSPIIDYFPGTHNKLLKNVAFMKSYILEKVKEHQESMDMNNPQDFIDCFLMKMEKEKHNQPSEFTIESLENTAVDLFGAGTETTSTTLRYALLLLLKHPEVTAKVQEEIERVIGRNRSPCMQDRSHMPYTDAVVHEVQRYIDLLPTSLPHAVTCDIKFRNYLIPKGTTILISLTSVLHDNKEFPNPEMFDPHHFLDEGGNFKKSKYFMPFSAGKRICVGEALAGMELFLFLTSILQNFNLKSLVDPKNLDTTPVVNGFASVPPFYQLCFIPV
ATP-dependent translocase ABCB1, sequence (P08183 whole entry): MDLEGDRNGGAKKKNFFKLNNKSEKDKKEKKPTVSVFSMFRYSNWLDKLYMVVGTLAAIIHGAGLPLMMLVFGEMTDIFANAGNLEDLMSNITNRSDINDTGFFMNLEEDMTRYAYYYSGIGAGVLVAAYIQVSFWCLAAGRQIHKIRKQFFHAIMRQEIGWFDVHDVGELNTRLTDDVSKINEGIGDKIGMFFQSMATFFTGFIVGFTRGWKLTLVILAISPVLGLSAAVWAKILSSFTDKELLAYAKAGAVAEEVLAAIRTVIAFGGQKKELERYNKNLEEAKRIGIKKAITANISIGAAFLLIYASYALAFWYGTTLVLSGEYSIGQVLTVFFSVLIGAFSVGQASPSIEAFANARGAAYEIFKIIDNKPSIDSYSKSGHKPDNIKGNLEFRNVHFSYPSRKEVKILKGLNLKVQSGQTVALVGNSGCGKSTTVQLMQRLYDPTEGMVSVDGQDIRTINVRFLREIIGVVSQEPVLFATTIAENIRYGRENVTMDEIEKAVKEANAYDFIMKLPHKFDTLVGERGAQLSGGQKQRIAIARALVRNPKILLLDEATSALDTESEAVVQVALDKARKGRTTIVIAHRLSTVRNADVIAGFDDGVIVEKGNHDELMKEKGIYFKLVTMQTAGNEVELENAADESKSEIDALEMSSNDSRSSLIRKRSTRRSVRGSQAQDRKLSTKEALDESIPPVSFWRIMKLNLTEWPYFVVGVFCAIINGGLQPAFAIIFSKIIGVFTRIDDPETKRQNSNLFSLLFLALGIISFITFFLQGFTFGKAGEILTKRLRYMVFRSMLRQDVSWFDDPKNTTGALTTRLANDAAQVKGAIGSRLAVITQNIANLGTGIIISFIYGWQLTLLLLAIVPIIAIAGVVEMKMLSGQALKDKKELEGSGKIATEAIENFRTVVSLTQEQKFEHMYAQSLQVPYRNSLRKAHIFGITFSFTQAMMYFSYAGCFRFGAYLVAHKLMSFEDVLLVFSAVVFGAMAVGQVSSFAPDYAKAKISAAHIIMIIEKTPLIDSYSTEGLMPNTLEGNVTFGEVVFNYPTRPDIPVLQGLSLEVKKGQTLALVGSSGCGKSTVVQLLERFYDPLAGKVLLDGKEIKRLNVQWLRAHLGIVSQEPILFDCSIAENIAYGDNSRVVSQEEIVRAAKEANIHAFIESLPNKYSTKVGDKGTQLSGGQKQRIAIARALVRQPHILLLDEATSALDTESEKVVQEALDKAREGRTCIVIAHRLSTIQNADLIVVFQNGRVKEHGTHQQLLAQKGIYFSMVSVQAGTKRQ

For `O=C(OC(C(F)(F)F)C(F)(F)F)N1CCN(Cc2ccc(C(F)(F)F)cc2N2CCCC2)CC1` [ELCUBRAGISTAT], the Activity in the series with Mus musculus [1] was 100%; in [13], “Not Active”. The inhibition result (in series [2]; in the series filed under Canis lupus familiaris [3]; in [4]; in the series filed under Canis lupus familiaris [5]) was “Active” each time. Further, in series [6], the concentration peaked (Cmax) at 688 nM. In addition, the clearance in [7] was 14.7 mL/min/kg; in [9], 6.3 mL/min/kg. The Tmax in series [8] worked out at 1 h. The half-life in [10] was 6.1 h. The compound further had a bioavailability in [11] of 57%. Moreover, the Stability entry in series [12] is listed as “Unstable”. Also, the IC50 at Cytochrome P450 2C9 was greater than 50 µM; on Cytochrome P450 2C19, greater than 50 µM; at Cytochrome P450 3A5, greater than 50 µM; on Cytochrome P450 2D6 it was 6.5 µM. Further, in the series on Mus musculus [14], the ED50 came to 1.4 mg/kg. For the same compound, the inhibition result with Mus musculus [14] and with Mus musculus [15] was “Dose-dependent effect” in each case. In addition, the outcome in the series on Rattus norvegicus [16] and in the series with Rattus norvegicus [17] was Active. For the same compound, the “inhibition (INH)” value in series [18] is on record as “Not Active”.

The record behind these values is ChEMBL document CHEMBL4308843, “Identification of ABX-1431, a Selective Inhibitor of Monoacylglycerol Lipase and Clinical Candidate for Treatment of Neurological Disorders” (J Med Chem, 2018).
